Measured values: PMC10546487 (Journal of medicinal chemistry, 2022)

What was measured:
DOR = DOR (Mus musculus, UniProt P32300); assay: Radioligand competition binding assay, DOR
mice = assay: Warm-water tail immersion assay; type: in vivo, mouse; conditions: for Antinociception effect (% MPE): 10 mg/kg s.c., 56 °C
Summary of the method: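 Male Swiss-Webster mice (23–35 g, 7–8 weeks), n = 5 per group. Single test-compound dose of 10 mg/kg given subcutaneously at time 0. Tail-flick latency measured in water at 56 ± 0.1 °C. Saline served as negative control and morphine as positive control. Response expressed as % maximum possible effect, reported as mean ± SD.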

MOR = MOR (Mus musculus, UniProt P42866); assay: Radioligand competition binding assay, MOR; conditions: for Selectivity δ/μ: ratio of Ki values DOR/MOR; for Selectivity κ/μ: ratio of Ki values KOR/MOR
Sequence of MOR (P42866 whole entry): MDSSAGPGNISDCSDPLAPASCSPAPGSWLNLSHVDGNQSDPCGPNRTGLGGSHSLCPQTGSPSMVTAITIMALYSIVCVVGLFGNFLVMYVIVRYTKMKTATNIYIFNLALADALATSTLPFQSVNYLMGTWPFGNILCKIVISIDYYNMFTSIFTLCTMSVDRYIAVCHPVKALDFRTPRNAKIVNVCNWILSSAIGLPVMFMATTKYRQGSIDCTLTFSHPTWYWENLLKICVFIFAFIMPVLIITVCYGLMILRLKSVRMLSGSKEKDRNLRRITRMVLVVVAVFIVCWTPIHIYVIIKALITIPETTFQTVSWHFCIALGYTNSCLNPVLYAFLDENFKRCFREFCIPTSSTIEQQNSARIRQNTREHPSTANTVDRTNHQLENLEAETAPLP

Sequence of DOR (P32300 whole entry): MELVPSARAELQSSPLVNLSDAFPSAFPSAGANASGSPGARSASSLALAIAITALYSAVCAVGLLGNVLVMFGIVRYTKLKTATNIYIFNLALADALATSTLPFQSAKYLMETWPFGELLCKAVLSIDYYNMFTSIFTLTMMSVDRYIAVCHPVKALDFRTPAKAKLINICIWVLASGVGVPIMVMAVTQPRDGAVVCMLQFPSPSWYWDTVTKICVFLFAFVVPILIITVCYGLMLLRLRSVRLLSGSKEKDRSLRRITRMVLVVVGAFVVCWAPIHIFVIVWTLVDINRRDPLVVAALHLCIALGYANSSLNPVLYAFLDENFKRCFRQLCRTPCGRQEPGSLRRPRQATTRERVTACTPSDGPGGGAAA

O=C(N[C@@H]1CC[C@@]2(O)[C@H]3Cc4ccc(O)c5c4[C@@]2(CCN3CC2CC2)[C@H]1O5)c1cccc2cc(Br)[nH]c12 [Compound 1, 17-Cyclopropylmethyl-3,14β-dihydroxy-4,5α-epoxy-6β-(2-bromo-indole-7-carboxamido)morphinan]
Ki (DOR): 3.04 ± 0.27 nM

O=C(N[C@@H]1CC[C@@]2(O)[C@H]3Cc4ccc(O)c5c4[C@@]2(CCN3CC2CC2)[C@H]1O5)c1cccc2cc(Cl)[nH]c12 [Compound 2, 17-Cyclopropylmethyl-3,14β-dihydroxy-4,5α-epoxy-6β-(2-chloro-indole-7-carboxamido)morphinan]
Ki (DOR): 2.42 ± 0.44 nM

N#Cc1cc2cccc(C(=O)N[C@@H]3CC[C@@]4(O)[C@H]5Cc6ccc(O)c7c6[C@@]4(CCN5CC4CC4)[C@H]3O7)c2[nH]1 [Compound 3, 17-Cyclopropylmethyl-3,14β-dihydroxy-4,5α-epoxy-6β-(2-cyano-indole-7-carboxamido)morphinan]
Ki (DOR): 12 ± 0.62 nM

Cc1cc2cccc(C(=O)N[C@@H]3CC[C@@]4(O)[C@H]5Cc6ccc(O)c7c6[C@@]4(CCN5CC4CC4)[C@H]3O7)c2[nH]1 [Compound 4, 17-Cyclopropylmethyl-3,14β-dihydroxy-4,5α-epoxy-6β-(2-methyl-indole-7-carboxamido)morphinan]
Ki (DOR): 15.9 ± 0.38 nM

O=C(N[C@@H]1CC[C@@]2(O)[C@H]3Cc4ccc(O)c5c4[C@@]2(CCN3CC2CC2)[C@H]1O5)c1cccc2cc(-c3ccccc3)[nH]c12 [Compound 5, 17-Cyclopropylmethyl-3,14β-dihydroxy-4,5α-epoxy-6β-(2-phenyl-indole-7-carboxamido)morphinan]
Ki (DOR): 23.8 ± 3.96 nM

O=C(N[C@@H]1CC[C@@]2(O)[C@H]3Cc4ccc(O)c5c4[C@@]2(CCN3CC2CC2)[C@H]1O5)c1cccc2c(Br)c[nH]c12 [Compound 6, 17-Cyclopropylmethyl-3,14β-dihydroxy-4,5α-epoxy-6β-(3-bromo-indole-7-carboxamido)morphinan]
Ki (DOR): 11.6 ± 2.68 nM

N#Cc1c[nH]c2c(C(=O)N[C@@H]3CC[C@@]4(O)[C@H]5Cc6ccc(O)c7c6[C@@]4(CCN5CC4CC4)[C@H]3O7)cccc12 [Compound 8, 17-Cyclopropylmethyl-3,14β-dihydroxy-4,5α-epoxy-6β-(3-cyano-indole-7-carboxamido)morphinan]
Ki (DOR): 25.4 ± 3.39 nM

O=C(N[C@@H]1CC[C@@]2(O)[C@H]3Cc4ccc(O)c5c4[C@@]2(CCN3CC2CC2)[C@H]1O5)c1cccc2c([N+](=O)[O-])c[nH]c12 [Compound 9, 17-Cyclopropylmethyl-3,14β-dihydroxy-4,5α-epoxy-6β-(3-nitro-indole-7-carboxamido)morphinan]
Antinociception effect (% MPE) (mice): noticeable antinociception | Ki (DOR): 25.6 ± 8.06 nM

Cl.O=Cc1c[nH]c2c(C(=O)N[C@@H]3CC[C@@]4(O)[C@H]5Cc6ccc(O)c7c6[C@@]4(CCN5CC4CC4)[C@H]3O7)cccc12 [Compound 10, 17-Cyclopropylmethyl-3,14β-dihydroxy-4,5α-epoxy-6β-(3-formyl-indole-7-carboxamido)morphinan]
Selectivity δ/μ (MOR): 35.1

CC(=O)Nc1c[nH]c2c(C(=O)N[C@@H]3CC[C@@]4(O)[C@H]5Cc6ccc(O)c7c6[C@@]4(CCN5CC4CC4)[C@H]3O7)cccc12 [Compound 12, 17-Cyclopropylmethyl-3,14β-dihydroxy-4,5α-epoxy-6β-(3-acet-amido-indole-7-carboxamido)morphinan]
Ki (DOR): 31 ± 4.96 nM

Cc1c[nH]c2c(C(=O)N[C@@H]3CC[C@@]4(O)[C@H]5Cc6ccc(O)c7c6[C@@]4(CCN5CC4CC4)[C@H]3O7)cccc12 [Compound 13, 17-Cyclopropylmethyl-3,14β-dihydroxy-4,5α-epoxy-6β-(3-methyl-indole-7-carboxamido)morphinan]
Antinociception effect (% MPE) (mice): noticeable antinociception | Selectivity δ/μ (MOR): 61.3 | Selectivity κ/μ (MOR): 2.2 | Ki (DOR): 27.9 ± 5.93 nM

CC(C)c1c[nH]c2c(C(=O)N[C@@H]3CC[C@@]4(O)[C@H]5Cc6ccc(O)c7c6[C@@]4(CCN5CC4CC4)[C@H]3O7)cccc12 [Compound 14, 17-Cyclopropylmethyl-3,14β-dihydroxy-4,5α-epoxy-6β-(3-iso-propyl-indole-7-carboxamido)morphinan]
Ki (DOR): 19.8 ± 2.72 nM

O=C(N[C@@H]1CC[C@@]2(O)[C@H]3Cc4ccc(O)c5c4[C@@]2(CCN3CC2CC2)[C@H]1O5)c1cccc2c(C3CCCCC3)c[nH]c12 [Compound 16, 17-Cyclopropylmethyl-3,14β-dihydroxy-4,5α-epoxy-6β-(3-cyclo-hexyl-indole-7-carboxamido)morphinan]
Ki (DOR): 64 ± 1.99 nM

O=C(N[C@@H]1CC[C@@]2(O)[C@H]3Cc4ccc(O)c5c4[C@@]2(CCN3CC2CC2)[C@H]1O5)c1cccc2c(-c3ccccc3)c[nH]c12 [Compound 17, 17-Cyclopropylmethyl-3,14β-dihydroxy-4,5α-epoxy-6β-(3-phenyl-indole-7-carboxamido)morphinan]
Ki (DOR): 49.3 ± 10.1 nM

O=C(N[C@H]1CC[C@@]2(O)[C@H]3Cc4ccc(O)c5c4[C@@]2(CCN3CC2CC2)[C@H]1O5)c1cccc2cc(Cl)[nH]c12 [Compound 19, 17-Cyclopropylmethyl-3,14β-dihydroxy-4,5α-epoxy-6α-(2-chloro-indole-7-carboxamido)morphinan]
Ki (DOR): 1.82 ± 0.06 nM

N#Cc1cc2cccc(C(=O)N[C@H]3CC[C@@]4(O)[C@H]5Cc6ccc(O)c7c6[C@@]4(CCN5CC4CC4)[C@H]3O7)c2[nH]1 [Compound 20, 17-Cyclopropylmethyl-3,14β-dihydroxy-4,5α-epoxy-6α-(2-cyano-indole-7-carboxamido)morphinan]
Selectivity δ/μ (MOR): 12.2 | Ki (DOR): 10.7 ± 0.93 nM

O=C(N[C@H]1CC[C@@]2(O)[C@H]3Cc4ccc(O)c5c4[C@@]2(CCN3CC2CC2)[C@H]1O5)c1cccc2cc(-c3ccccc3)[nH]c12 [Compound 22, 17-Cyclopropylmethyl-3,14β-dihydroxy-4,5α-epoxy-6α-(2-phenyl-indole-7-carboxamido)morphinan]
Selectivity δ/μ (MOR): 2.2 | Ki (DOR): 5.36 ± 1 nM

O=C(N[C@H]1CC[C@@]2(O)[C@H]3Cc4ccc(O)c5c4[C@@]2(CCN3CC2CC2)[C@H]1O5)c1cccc2c(Br)c[nH]c12 [Compound 23, 17-Cyclopropylmethyl-3,14β-dihydroxy-4,5α-epoxy-6α-(3-bromo-indole-7-carboxamido)morphinan]
Ki (DOR): 19.2 ± 3.99 nM

O=C(N[C@H]1CC[C@@]2(O)[C@H]3Cc4ccc(O)c5c4[C@@]2(CCN3CC2CC2)[C@H]1O5)c1cccc2c(Cl)c[nH]c12 [Compound 24, 17-Cyclopropylmethyl-3,14β-dihydroxy-4,5α-epoxy-6α-(3-chloro-indole-7-carboxamido)morphinan]
Ki (DOR): 37.1 ± 9.46 nM

N#Cc1c[nH]c2c(C(=O)N[C@H]3CC[C@@]4(O)[C@H]5Cc6ccc(O)c7c6[C@@]4(CCN5CC4CC4)[C@H]3O7)cccc12 [Compound 25, 17-Cyclopropylmethyl-3,14β-dihydroxy-4,5α-epoxy-6α-(3-cyano-indole-7-carboxamido)morphinan]
Selectivity κ/μ (MOR): 6.3 | Ki (DOR): 12.2 ± 2.2 nM

O=C(N[C@H]1CC[C@@]2(O)[C@H]3Cc4ccc(O)c5c4[C@@]2(CCN3CC2CC2)[C@H]1O5)c1cccc2c([N+](=O)[O-])c[nH]c12 [Compound 26, 17-Cyclopropylmethyl-3,14β-dihydroxy-4,5α-epoxy-6α-(3-nitro-indole-7-carboxamido)morphinan]
Selectivity δ/μ (MOR): 20.3 | Selectivity κ/μ (MOR): 9.2 | Ki (DOR): 21.6 ± 2.57 nM

O=Cc1c[nH]c2c(C(=O)N[C@H]3CC[C@@]4(O)[C@H]5Cc6ccc(O)c7c6[C@@]4(CCN5CC4CC4)[C@H]3O7)cccc12 [Compound 27, 17-Cyclopropylmethyl-3,14β-dihydroxy-4,5α-epoxy-6α-(3-formyl-indole-7-carboxamido)morphinan]
Ki (DOR): 11.9 ± 1.91 nM

CC(=O)Nc1c[nH]c2c(C(=O)N[C@H]3CC[C@@]4(O)[C@H]5Cc6ccc(O)c7c6[C@@]4(CCN5CC4CC4)[C@H]3O7)cccc12 [Compound 29, 17-Cyclopropylmethyl-3,14β-dihydroxy-4,5α-epoxy-6α-(3-acet-amido-indole-7-carboxamido)morphinan]
Ki (DOR): 5.19 ± 0.35 nM

Cc1c[nH]c2c(C(=O)N[C@H]3CC[C@@]4(O)[C@H]5Cc6ccc(O)c7c6[C@@]4(CCN5CC4CC4)[C@H]3O7)cccc12 [Compound 30, 17-Cyclopropylmethyl-3,14β-dihydroxy-4,5α-epoxy-6α-(3-methyl-indole-7-carboxamido)morphinan]
Blockage of the morphine-mediated antinociception (mice; 10 mg/kg s.c. in the presence of morphine (10 mg/kg)): different degrees of inhibition of morphine’s antinociceptive effect | Ki (DOR): 13.8 ± 4.02 nM

CC(C)c1c[nH]c2c(C(=O)N[C@H]3CC[C@@]4(O)[C@H]5Cc6ccc(O)c7c6[C@@]4(CCN5CC4CC4)[C@H]3O7)cccc12 [Compound 31, 17-Cyclopropylmethyl-3,14β-dihydroxy-4,5α-epoxy-6α-(3-iso-propyl-indole-7-carboxamido)morphinan]
Ki (DOR): 25.9 ± 5.69 nM

O=C(N[C@H]1CC[C@@]2(O)[C@H]3Cc4ccc(O)c5c4[C@@]2(CCN3CC2CC2)[C@H]1O5)c1cccc2c(C3CCCC3)c[nH]c12 [Compound 32, 17-Cyclopropylmethyl-3,14β-dihydroxy-4,5α-epoxy-6α-(3-cyclo-pentyl-indole-7-carboxamido)morphinan]
Ki (DOR): 28.2 ± 5.4 nM

O=C(N[C@H]1CC[C@@]2(O)[C@H]3Cc4ccc(O)c5c4[C@@]2(CCN3CC2CC2)[C@H]1O5)c1cccc2c(C3CCCCC3)c[nH]c12 [Compound 33, 17-Cyclopropylmethyl-3,14β-dihydroxy-4,5α-epoxy-6α-(3-cyclo-hexyl-indole-7-carboxamido)morphinan]
Ki (DOR): 18.6 ± 7.24 nM

O=C(N[C@H]1CC[C@@]2(O)[C@H]3Cc4ccc(O)c5c4[C@@]2(CCN3CC2CC2)[C@H]1O5)c1cccc2c(-c3ccccc3)c[nH]c12 [Compound 34, 17-Cyclopropylmethyl-3,14β-dihydroxy-4,5α-epoxy-6α-(3-phenyl-indole-7-carboxamido)morphinan]
Ki (DOR): 15 ± 2.71 nM
